Rows were chosen to be rich in hits. Some 2.6% of all compounds tested hit in one or more screens of this group.
dFosB act-1 = enhances mouse delta FosB homodimer DNA binding | P13346 | purified delta FosB, TAMRA-CDK5 oligo fluorescence polarization; percent of positive-control signal above neutral wells | activation, % at 25 µM | 340,000 compounds, 0.99% hits | AID 493131;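 active means mean activation above about 17%, with every replicate also reaching it, limit read from the data, passing the limit was not always enough; inconclusive means only one of the two conditions met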
SR-BI DiI-HDL act = enhances SR-BI lipid uptake from DiI-HDL; activation, % at 12.5 µM; CHO ldlA[mSR-BI] cells, DiI-HDL uptake fluorescence, 3 h; 100 = double the neutral-control signal; 320,000 compounds, 0.096% hits;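 active means mean replicate activation of at least 60% and every replicate at or above 60%; inconclusive means mean or all-replicate condition met, but not both; inactive means mean below 60% and not all replicates reaching 60%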
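Material – SR-BI-overexpressing, LDLR-lacking CHO cells · Medium – BSA-supplemented, HEPES-buffered Ham's F12, pH 7.4 · Doses – single concentration · Times – compound with DiI-HDL co-incubation, 3 h at 37 °C · Measured by – bottom-read fluorescence, 550/595 nm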
rRNA inh HTS = inhibits bacterial ribosomal RNA function over humanized ribosomes | E. coli WT GFP vs humanized-ribosome RFP mutants, fluorescence, 24 h; stronger effect = lower value; DMSO median 0, no signal -100 | GFP signal change (wild-type ribosome), % (test concentration not listed) | 350,000 compounds, 1.6% hits | AID 720706;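 active means significant combined selectivity score with lowered wild-type GFP, culture density cut under 30%, mutant RFP and density less affected; inactive means any of these conditions unmet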
Xi reactivation = reactivates the inactive X chromosome in mouse fibroblasts; XiGFP mouse fibroblasts, % GFP-positive cells imaging, 3 d; cells co-treated with 5-aza-dC sensitizer; scaled so ellipticine positive control = 100%; activation, % at 7.58 µM; 360,000 compounds, 0.055% hits;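 active means mean normalized replicate activation at least 10% and every replicate at or above 10%; inconclusive means only one of the two criteria met; inactive means mean below 10% and not all replicates reach 10%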
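Material: XiGFP fibroblasts, SV40-immortalized. Buffer or medium: DMEM plus 5-aza-dC sensitizer. Compound: single concentration per compound, delivered by pin transfer. Times: 3 days compound exposure. Controls: ellipticine 6 µM.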
PvdQ inh = P. aeruginosa PvdQ acylase inhibition; purified PvdQ acylase, fluorescence plate reader; 340,000 compounds, 0.063% hits; inhibition, % at 10 µM; in the data active means inhibition above about 30%, passing the limit was not always enough; inconclusive means no clear call, values can overlap the other calls
SR-BI HDL uptake = mouse SR-BI HDL lipid transfer inhibition. ldlA[mSR-BI] CHO cells, DiI-HDL uptake fluorescence, 3 h. inhibition, % at 12.5 µM. 320,000 compounds, 0.96% hits. AID 488896;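 active means mean replicate inhibition of at least 70% and a set share of replicates each scoring 70 or more; inconclusive means meets just one of the two criteria; inactive means fails both criteria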
Target sequence (Q61009 whole entry, looked up): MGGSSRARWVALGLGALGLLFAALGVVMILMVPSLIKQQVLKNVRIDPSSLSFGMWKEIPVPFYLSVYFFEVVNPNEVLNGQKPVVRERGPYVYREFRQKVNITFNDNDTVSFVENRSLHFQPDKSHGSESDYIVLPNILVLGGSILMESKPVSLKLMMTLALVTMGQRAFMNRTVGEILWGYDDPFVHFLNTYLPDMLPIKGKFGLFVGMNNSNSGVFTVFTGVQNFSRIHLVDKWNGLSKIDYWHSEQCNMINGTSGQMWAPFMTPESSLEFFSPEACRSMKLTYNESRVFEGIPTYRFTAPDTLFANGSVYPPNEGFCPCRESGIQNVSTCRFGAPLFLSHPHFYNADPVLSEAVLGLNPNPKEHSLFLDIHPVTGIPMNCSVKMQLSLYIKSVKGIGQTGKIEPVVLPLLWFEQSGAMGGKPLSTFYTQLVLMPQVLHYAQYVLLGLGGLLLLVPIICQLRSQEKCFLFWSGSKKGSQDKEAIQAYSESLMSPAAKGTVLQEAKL
dFosB act-2 = enhances mouse delta FosB homodimer binding to DNA | shares compounds with dFosB act-1 | purified delta FosB, TAMRA-CDK5 oligo fluorescence polarization; normalised: neutral wells 0, positive control 100 | activation, % at 24.9 µM | 2,400 tested, under 10 active | AID 588690;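 active means highest replicate activation at or above 34% and every replicate reaching that threshold; inconclusive means meets only one of the two criteria; inactive means meets neither criterion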;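 further: higher polarization means more probe DNA bound by delta FosB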
Large screens that a line does not name were inactive (follow-up assays come after a bar, where shown).

CSc1nsc(SC)c1NC(=O)Nc1ccccc1C	dFosB act-1 33 | dFosB act-2 inactive
Cc1ccccc1OCC(=O)N/N=C/c1ccccn1	none
COc1ccc(-c2sc3ccc(OC)cc3c2C#CCCO)cc1	none (no result: Xi reactivation)
CCc1cc2ccc(C)c(C)c2nc1SCC(=O)NNC(=O)c1ccco1	dFosB act-1 28 (no result: SR-BI DiI-HDL act, SR-BI HDL uptake) | dFosB act-2 inactive
CCN1CCN(CCC(=O)Nc2ccc(Br)c(C)c2)CC1	none
Cc1cc(N2CCCCC2)n2nc(C)c(-c3ccccc3)c2n1	none (no result: rRNA inh HTS, Xi reactivation)
Cc1ccc(-c2nn(CC(=O)NC(C)c3ccccc3)c(=O)c3ccccc23)cc1 (stereo not given)	dFosB act-1 28 (no result: rRNA inh HTS, Xi reactivation) | dFosB act-2 inactive
CC(=O)c1ccc(NC(=O)CSc2nnc(NC(=O)c3ccco3)s2)cc1	dFosB act-1 28 (no result: rRNA inh HTS, Xi reactivation) | dFosB act-2 inactive
Cc1cc(C)cc(OCC(=O)Nc2ccc(-n3cnnn3)cc2)c1	dFosB act-1 34 | dFosB act-2 inactive
CCOC(=O)c1ccc(NC(=O)CNC(=O)C23CC4CC(CC(C4)C2)C3)cc1	none (no result: Xi reactivation)
COCCN(C(=O)c1csnn1)C(C(=O)NC1CCCC1)c1ccccc1 (stereo not given)	none
Cc1ccc(NC(=O)Cn2c(=O)n(Cc3ccco3)c(=O)c3ccccc32)c(C)c1	dFosB act-1 32 (no result: rRNA inh HTS, Xi reactivation) | dFosB act-2 inactive
COc1ccccc1NC(=O)Nc1nnc(CC(=O)Nc2cccc(C)c2)s1	dFosB act-1 32 (no result: SR-BI DiI-HDL act, SR-BI HDL uptake) | dFosB act-2 inactive
COc1cccc(NC(=O)Nc2nnc(CC(=O)NCc3ccccc3)s2)c1	dFosB act-1 39 (no result: SR-BI DiI-HDL act, SR-BI HDL uptake) | dFosB act-2 inactive
CC(/C=N/NC(=O)COc1ccccc1C)=N\NC(=O)COc1ccccc1C	dFosB act-1 22 | dFosB act-2 inactive
Cc1cccc(N(C)C(=O)c2cc(S(=O)(=O)N3CCc4ccccc43)cn2C)c1	none
CCCCCCCCCCOC(=O)Cn1c(COc2ccc(Cl)cc2)[n+](C)c2ccccc21	none
COc1ccc(C(=O)Nc2ccccc2C(=O)NC(Cc2ccc(O)cc2)C(=O)NNC(=O)c2ccc(C)cc2)cc1 (stereo not given)	dFosB act-1 100 | dFosB act-2 inactive
C=CCn1c(CCSCc2ccccc2)n[nH]c1=S	none (no result: SR-BI DiI-HDL act, SR-BI HDL uptake)
O=C(CSc1nc2ccccc2s1)NCc1ccc2c(c1)OCO2	none (no result: rRNA inh HTS)
O=C(O)C[C@@H]1C[C@H]2c3cc(NC(=O)Nc4ccccc4)ccc3O[C@H]2[C@@H](CO)O1	none (no result: dFosB act-1, SR-BI DiI-HDL act, PvdQ inh, SR-BI HDL uptake)
Cc1cccc(-n2c(SCC(=O)N3CCCC3)nnc2-c2ccccn2)c1C	none (no result: Xi reactivation)
COc1ccc(OCCCC(=O)Nc2cccc([N+](=O)[O-])c2)cc1	none (no result: rRNA inh HTS)
COc1ccc(CNC2CCCc3ccccc32)cc1OC (stereo not given)	none
O=C(CN1C(=O)S/C(=C\c2ccccc2)C1=O)NNC(=O)c1ccccc1O	dFosB act-1 48 (no result: rRNA inh HTS, Xi reactivation) | dFosB act-2 inactive
Cn1c(=O)oc2cc(S(=O)(=O)CCC(=O)N3CCN(c4ccccc4F)CC3)ccc21	none
CCCN(C)C[C@@H]1OCCCC[C@@H](C)Oc2ccc(NC(=O)Nc3ccccc3)cc2C(=O)N([C@H](C)CO)C[C@@H]1C	none (no result: dFosB act-1, SR-BI DiI-HDL act, PvdQ inh, SR-BI HDL uptake)
CCOc1ccc(NC(=O)c2cn(-c3ccc(OCC)cc3)c(=O)c3cc(OC)c(OC)cc23)cc1	dFosB act-1 20 (no result: rRNA inh HTS, Xi reactivation) | dFosB act-2 inactive
CCOc1ccccc1CNC(=O)Cn1nc(C)c2c(C)n(-c3ccc(C)cc3)nc2c1=O	dFosB act-1 53 (no result: rRNA inh HTS, Xi reactivation) | dFosB act-2 inactive
Cc1ccc(Cl)cc1NC(=O)c1ccccc1OCC(=O)Nc1ccc(Cl)cc1	dFosB act-1 33 | dFosB act-2 inactive
O=C(CCCCn1c(=S)[nH]c2ccsc2c1=O)NCc1ccc2c(c1)OCO2	dFosB act-1 125 | dFosB act-2 inactive
Cc1ccccc1NC(=O)Cc1nnc(NC(=O)Nc2ccccc2F)s1	dFosB act-1 52 | dFosB act-2 inactive
O=C(NN1C(=O)C2C3C=CC(C3)C2C1=O)C(O)c1ccccc1 (stereo not given)	none
COCc1c(C(=O)NCC(c2ccco2)N2CCCC2)oc2ccccc12 (stereo not given)	none (no result: dFosB act-1, SR-BI DiI-HDL act, PvdQ inh, SR-BI HDL uptake)
O=C(COc1ncnc2ccccc12)Nc1cc(S(=O)(=O)N2CCOCC2)ccc1Cl	dFosB act-1 46 | dFosB act-2 inactive
COc1cc(NC(=O)c2ccccc2)c(OC)cc1NC(=O)Cc1ccc(Br)cc1	dFosB act-1 21 | dFosB act-2 inactive
COc1ccc(/C=C/c2cccc[n+]2C)c(O)c1	none
Cc1ccc(NC(=O)CSc2nc3nc(C)c(Br)cc3[nH]2)cc1F	dFosB act-1 57 | dFosB act-2 inactive
CCCC(=O)OCC(=O)NC1CCCc2ccccc21 (stereo not given)	none
CCC(CO)Oc1cc(NCc2cccc(OC)c2)c2ncn(C(C)C)c2c1 (stereo not given)	none
CC(=O)Nc1ccc(NC(=O)C2CCCN(S(=O)(=O)c3ccc(-n4cnnn4)cc3)C2)cc1 (stereo not given)	dFosB act-1 23 | dFosB act-2 inactive
O=C(NCCc1nc2ccccc2[nH]1)/C(=C/c1ccc2c(c1)OCO2)NC(=O)c1ccc(Cl)cc1Cl	dFosB act-1 20 (no result: rRNA inh HTS) | dFosB act-2 inactive

Bioassay records as filed in PubChem BioAssay.
